Measurements: ChEMBL document CHEMBL4665645, “Role of the NMDA Receptor in the Antitumor Activity of Chiral 1,4-Dioxane Ligands in MCF-7 and SKBR3 Breast Cancer Cells” (ACS Med Chem Lett, 2019)

What was measured:
SK-BR-3 = assay: Cytotoxicity against human SK-BR-3 cells assessed as reduction in cell viability incubated for 48 hrs by SRB assay; assay type: functional
Summary of the method: (§1)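 Followed the NCI SRB protocol: cells exposed 48 h to a range of concentrations. GI50 is the concentration giving 50% net growth inhibition; TGI is 100% growth inhibition; LC50 kills 50% of initial cells. Mean ± SE of three separate experiments.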

MCF7 = assay: Cytotoxicity against human MCF7 cells assessed as reduction in cell viability after 48 hrs by SRB assay; assay type: functional; summary of the method: as §1

SMILES | GI50 (SK-BR-3) | LC50 (concentration killing 50% of initial cells) (SK-BR-3) | TGI (SK-BR-3) | GI50 (MCF7) | LC50 (concentration killing 50% of initial cells) (MCF7) | TGI (MCF7)
NC[C@H]1COC[C@](c2ccccc2)(C2CCCCC2)O1 (relative stereo) | 23.8 µM | > 300 µM | 192 µM | 65.3 µM | 176 µM | 107 µM
NCC1COCC(c2ccccc2)(c2ccccc2)O1 (racemic) | 31.2 µM | > 300 µM | 200 µM | 74.4 µM | 253 µM | 137 µM
